Screening results: PubChem BioAssay, several laboratories
FXIa inh 1536 – factor XIa (human) inhibition; P03951; purified FXIa, Boc-Glu-Ala-Arg-AMC fluorogenic substrate; inhibition, % at 5 µM; 220,000 tested, 0.14% active; AID 798;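 active means inhibition of at least 40%; inactive means inhibition below 40%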;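 further: fluorescence of freed AMC excited at 355 nm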
Target sequence (P03951 19-387 limits assumed): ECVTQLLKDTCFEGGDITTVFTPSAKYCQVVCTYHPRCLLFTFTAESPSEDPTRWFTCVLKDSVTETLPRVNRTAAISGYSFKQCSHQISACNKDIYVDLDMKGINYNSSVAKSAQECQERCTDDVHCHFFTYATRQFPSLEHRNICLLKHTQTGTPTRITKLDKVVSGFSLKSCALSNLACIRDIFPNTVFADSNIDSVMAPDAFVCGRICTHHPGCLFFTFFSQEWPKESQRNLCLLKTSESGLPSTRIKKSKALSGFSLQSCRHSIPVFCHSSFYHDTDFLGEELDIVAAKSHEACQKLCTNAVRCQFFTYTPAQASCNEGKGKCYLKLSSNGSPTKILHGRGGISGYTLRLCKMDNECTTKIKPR
Target sequence (P03951 388-625 limits assumed): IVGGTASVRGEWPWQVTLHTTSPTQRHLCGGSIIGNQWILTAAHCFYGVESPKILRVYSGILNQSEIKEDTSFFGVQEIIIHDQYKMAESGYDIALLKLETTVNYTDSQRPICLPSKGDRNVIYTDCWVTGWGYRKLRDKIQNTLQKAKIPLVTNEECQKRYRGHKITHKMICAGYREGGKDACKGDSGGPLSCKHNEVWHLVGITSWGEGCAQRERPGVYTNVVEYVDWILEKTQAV
Furin inhibitor – blocks human furin protease activity; inhibition, % at 20 µM or 30 µM; purified furin, fluorogenic substrate cleavage; 220,000 tested, 0.061% active; in the data active means inhibition above about 25%
Calpain2 inh – blocks pig calpain II enzyme activity; purified calpain II, fluorogenic peptide substrate, 30 min; inhibition, % at 16 µM; 220,000 tested, 0.37% active; AID 1236;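 active means inhibition above about 50%, limit read from the data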
FXIIa inh 1536 – blocks human coagulation factor XIIa protease activity | inhibition, % at 5 µM | purified FXIIa, Boc-QGR-AMC fluorogenic substrate, 2 h | 220,000 tested, 0.3% active | P00748; in the data active means inhibition above about 40%
Thrombin inh – blocks human thrombin protease activity; inhibition, % at 5 µM; 220,000 tested, 0.26% active; P00734; alpha-thrombin, Boc-VPR-AMC fluorogenic substrate cleavage;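 active means inhibition at or above 40%; inactive means inhibition below 40%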
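System: human alpha-thrombin protein; Compound dosing: one concentration per compound, 5 µM, with 0.2% DMSO; Timing: reaction at room temperature; Technique: AMC fluorescence, 355/460 nm; Controls: enzyme without compound as high, wells lacking enzyme as low.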
hK5 inh – blocks human kallikrein 5 protease activity; Q9Y337; recombinant hK5, fluorogenic AMC substrate cleavage; inhibition, % at 5 µM; 210,000 tested, 0.59% active; AID 873;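 active means inhibition of 40% or more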
Numbers stand for hits; n = inactive; x = not tested or not shown. Compounds with a hit are over-represented: about 1.4% of the library has one in this group of screens.

SMILES	FXIa inh 1536	Furin inhibitor	Calpain2 inh	FXIIa inh 1536	Thrombin inh	hK5 inh
CCOC(=O)N1CCC(NC(=O)C(CC(C)C)NC(=O)C2CCCCC2)CC1 (stereo not given)	n	n	n	n	n	n
CC(C)CNC(=O)Nc1ccc(F)c(Cl)c1	52	n	n	n	n	n
CCCNc1cc(=O)n(C)c(=O)n1C	n	n	n	n	n	n
CS(=O)(=O)c1ccc(Cl)c(NC(=O)COC(=O)CNC(=O)c2ccccc2)c1	41.5	n	n	n	n	n
Cc1ccc(NC(=O)Nc2ccc(F)cc2)cc1Cl	n	n	n	n	n	n
Cc1ccc(N2C(=O)c3cccc4cccc(c34)C2=O)cc1	n	n	n	n	n	n
COCC(=O)Nc1nc(-c2ccccc2)ns1	n	n	n	n	n	58
COc1ccc(N2CC(C(=O)Nc3nnc(SCC(=O)c4ccccc4)s3)CC2=O)cc1 (stereo not given)	n	n	n	n	n	62.6
Cc1nn(-c2ccccc2)c(N)c1C(O)(C(F)(F)F)C(F)(F)F	n	n	n	n	n	42
CCOc1ccc(CC(=O)OCn2nnc3ccccc3c2=O)cc1	n	n	65.9	n	n	n
O=C(NNc1cc(N2CCOCC2)nc(N2CCOCC2)n1)c1ccc([N+](=O)[O-])cc1	n	n	n	n	n	68
O=C(Cc1cccs1)N(CC1CCCO1)C1(C(=O)NC2CCCC2)CCCCC1 (stereo not given)	n	n	n	n	n	n
CC(C)c1nc2scc(-c3ccc(Cl)cc3)c2c(=O)n1N	n	n	n	n	n	n
CNC(=O)c1cc(Cl)c(OC)c(OC)c1	n	n	n	n	n	n
N#CCCn1cc(C=O)c(-c2cccs2)n1	n	n	n	n	n	x
NC(=O)COc1ccc(=O)n(-c2ccccc2)n1	n	n	n	n	n	n
N/C(=N\OC(=O)c1csnn1)c1ccc(C(F)(F)F)cc1	n	n	n	n	n	n
Cc1ccc2c(c1C)NC(=O)C21N2CCCC2C(C(=O)c2ccc3ccccc3c2)C12C(=O)Nc1ccccc12 (stereo not given)	n	n	n	n	n	n
CCOC(=O)C1=C(C)NC(=S)NC1c1ccsc1 (stereo not given)	n	n	n	n	n	n
CCOc1ccc2[nH]c(=O)c(C(c3nnnn3C3CCCCC3)N3CCN(C)CC3)cc2c1 (stereo not given)	n	n	n	48	n	n
Cc1ccc(C)c(N(C(=O)Cc2cccs2)C(C(=O)NC2CCCC2)c2ccc(C)o2)c1 (stereo not given)	n	n	53.4	n	n	n
O=c1[nH]c(SCc2cccc(Cl)c2)nc2[nH]ncc12	n	n	n	n	n	n
O=C(CN1c2ccccc2Sc2ccccc21)NNC(=O)Nc1cccc(Cl)c1	n	n	n	n	n	n
O=S(=O)(c1ccccc1)c1cnn(-c2ccccc2)c1-c1ccc(F)cc1	n	n	n	n	n	n
c1ccc(-c2ccc(-n3ccnc3)cc2)cc1	n	n	n	n	n	n
SMILES	FXIa inh 1536	Furin inhibitor	Calpain2 inh	FXIIa inh 1536	Thrombin inh	hK5 inh
Cc1ccc(O)c(NC(=O)c2noc(C(C)C)c2[N+](=O)[O-])c1	n	n	n	n	n	n
Cc1ccccc1NC(=O)c1cccc2nc3ccccc3nc12	n	n	n	44.2	n	n
O=C(O)c1ccccc1SCC(=O)N1CCOCC1	n	n	n	n	40.9	n
Cc1nn2c(NCCCN(C)C)c3c(nc2c1-c1ccccc1)CCC3	n	n	n	n	67.6	56.2
COc1cccc(C(=O)N2CCSC2=S)c1	n	n	n	n	n	48.0
O=C(Nc1ccc(Cl)cc1)Nc1nc(-c2ccccc2O)cs1	53	n	n	n	n	n
CSc1ccccc1NC(=O)CN(c1cccc(C)c1)S(C)(=O)=O	n	n	n	n	n	n
Cc1nn2c(CN(C(=O)COc3ccccc3)c3ccccc3)nnc2c2ccccc12	n	n	n	n	n	n
COC(=O)c1ccc2nc(NC(=O)CN3C(=O)CCC3=O)sc2c1	n	n	n	n	n	49.9
Cc1c(NC(=O)CSc2nc3ccccc3s2)c(=O)n(-c2ccccc2)n1C	n	n	n	45	n	n
CC1=C(C(N)=O)C(c2ccccn2)n2nc(-c3ccccc3Cl)nc2N1 (stereo not given)	n	n	n	n	n	42.9
CCCCC(=O)NC(=S)Nc1ccc(NC(=O)C(C)C)c(OC)c1	n	n	n	n	n	n
Cc1ccc(C)c2[nH]c(=O)c(CN(Cc3nnnn3C3CCCCC3)CC3CCCO3)cc12 (stereo not given)	n	n	n	41.0	n	n
c1ccc(CCNc2ncnc3scc(C4COc5ccccc5O4)c23)cc1 (stereo not given)	n	n	60	n	n	n
